# Test results: article PMC8577376 (Journal of Medicinal Chemistry, 2021)
# Experiments:
# [1] = test system: A549 lysates (CatL/CatB activity); experiment: Protease activity in A549 cell lysates using Z-Phe-Arg-AMC; type: biochemical, human; conditions: for inhibition of Z-Phe-Arg-AMC cleaving activity in A549 cell extracts: 20 μM; for inactivation of CatL in A549 lysates: 10 μM
# Outline: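 A549 cells lysed by sonication in 50 mM MES pH 6.0 with 100 μM AEBSF, 1 μM pepstatin A, 1 mM EDTA and 1 mM DTT; protein measured by BCA. Equal volume of 50 μM Z-Phe-Arg-AMC then added; activity normalised to 0.2% DMSO wells.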
# [2] = biological target: VeroE6 lysates (CatL activity) (Chlorocebus aethiops, UniProt Q9GKL8); experiment: Protease activity in VeroE6 cell lysates using Z-Phe-Arg-AMC; type: biochemical, monkey; conditions: for inhibition of Z-Phe-Arg-AMC cleaving activity in VeroE6 lysates: 20 μM; for inactivation of CatL in VeroE6 lysates: 10 μM
# Sequence of VeroE6 lysates (CatL activity) (Q9GKL8 114-333): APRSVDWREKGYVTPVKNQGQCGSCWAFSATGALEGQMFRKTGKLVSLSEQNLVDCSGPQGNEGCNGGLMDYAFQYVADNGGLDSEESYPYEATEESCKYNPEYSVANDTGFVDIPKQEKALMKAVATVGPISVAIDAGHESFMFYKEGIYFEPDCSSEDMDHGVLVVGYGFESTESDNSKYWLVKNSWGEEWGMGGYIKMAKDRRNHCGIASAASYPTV
# Human CatB = Human CatB (Homo sapiens, UniProt P07858); experiment: kinact/KI^app determination, recombinant human CatB; type: biochemical; conditions: for kinact/KI: read-out: kinact/KI^app
# Outline: (§1)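 Test compound 555.56–0.01 nM, quadruplicate wells. Product formation rates taken at 6 min intervals over 1 h, normalised to DMSO controls. kobs from inactivation curves; kinact and KIapp by nonlinear regression of kobs = kinact[I]/(KIapp+[I]); ratio then calculated.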
# SARS-CoV-2 [3] = type: cell-based; conditions: MRC-5/ACE2/TMPRSS2 cells
# human CatL [4] = biological target: T1, human CatL (Homo sapiens, UniProt P07711); experiment: kinact/KI^app determination, recombinant human CatL; type: biochemical; conditions: for selectivity for CatL over CatB (kinact/KI^app): human CatL vs human CatB; for kinact/KI: read-out: kinact/KI^app
# T1 sequence (P07711 114-333): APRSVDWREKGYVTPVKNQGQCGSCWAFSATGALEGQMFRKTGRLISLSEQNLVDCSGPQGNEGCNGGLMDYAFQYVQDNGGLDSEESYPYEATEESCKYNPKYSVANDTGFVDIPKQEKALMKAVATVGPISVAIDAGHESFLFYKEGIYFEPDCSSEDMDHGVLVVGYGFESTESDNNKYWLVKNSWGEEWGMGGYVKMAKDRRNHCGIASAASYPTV
# Outline: as §1
# human CatL [5] = biological target: T1, human CatL; experiment: Single-concentration protease screen against human CatL; type: biochemical; conditions: for follow-up screen against CatL: 13 nM
# Recombinant human furin = Recombinant human furin (Homo sapiens, UniProt P09958); type: biochemical; conditions: up to 50 μM (final concentration)
# Sequence of Recombinant human furin (P09958 108-794): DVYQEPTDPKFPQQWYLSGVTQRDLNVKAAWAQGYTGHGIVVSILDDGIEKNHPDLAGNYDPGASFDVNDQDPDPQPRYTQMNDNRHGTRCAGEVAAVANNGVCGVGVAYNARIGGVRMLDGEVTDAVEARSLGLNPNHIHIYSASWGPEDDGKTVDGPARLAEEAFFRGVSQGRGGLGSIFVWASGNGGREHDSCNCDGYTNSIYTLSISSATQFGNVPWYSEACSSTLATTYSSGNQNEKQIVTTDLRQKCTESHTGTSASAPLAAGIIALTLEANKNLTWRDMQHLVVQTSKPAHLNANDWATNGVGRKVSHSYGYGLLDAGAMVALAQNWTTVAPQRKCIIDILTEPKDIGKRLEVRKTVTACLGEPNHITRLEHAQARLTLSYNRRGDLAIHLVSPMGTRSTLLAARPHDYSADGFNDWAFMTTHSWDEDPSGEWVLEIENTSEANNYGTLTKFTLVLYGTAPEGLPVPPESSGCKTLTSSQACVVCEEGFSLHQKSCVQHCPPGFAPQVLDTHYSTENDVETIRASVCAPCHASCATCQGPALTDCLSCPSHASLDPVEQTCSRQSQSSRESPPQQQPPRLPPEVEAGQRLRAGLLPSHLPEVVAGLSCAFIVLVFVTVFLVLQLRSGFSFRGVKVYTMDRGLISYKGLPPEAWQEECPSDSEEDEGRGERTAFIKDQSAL
# SARS-CoV-2 [6] = type: cell-based
# SARS-CoV-2 [7] = experiment: SARS-CoV-2-induced CPE in A549/ACE2 cells, inverted microscope; type: cell-based; conditions: 96 h
# SARS-CoV-2 PLpro = SARS-CoV-2 PLpro (Severe acute respiratory syndrome coronavirus 2, UniProt P0DTD1); experiment: Single-concentration protease screen against SARS-CoV-2 PLpro; type: biochemical; conditions: 10 μM
# [8] = biological target: Recombinant human TMPRSS2 (Homo sapiens, UniProt O15393); experiment: TMPRSS2 protease activity assay; type: biochemical; conditions: up to 50 μM (final concentration)
# Sequence of Recombinant human TMPRSS2 (O15393 whole entry): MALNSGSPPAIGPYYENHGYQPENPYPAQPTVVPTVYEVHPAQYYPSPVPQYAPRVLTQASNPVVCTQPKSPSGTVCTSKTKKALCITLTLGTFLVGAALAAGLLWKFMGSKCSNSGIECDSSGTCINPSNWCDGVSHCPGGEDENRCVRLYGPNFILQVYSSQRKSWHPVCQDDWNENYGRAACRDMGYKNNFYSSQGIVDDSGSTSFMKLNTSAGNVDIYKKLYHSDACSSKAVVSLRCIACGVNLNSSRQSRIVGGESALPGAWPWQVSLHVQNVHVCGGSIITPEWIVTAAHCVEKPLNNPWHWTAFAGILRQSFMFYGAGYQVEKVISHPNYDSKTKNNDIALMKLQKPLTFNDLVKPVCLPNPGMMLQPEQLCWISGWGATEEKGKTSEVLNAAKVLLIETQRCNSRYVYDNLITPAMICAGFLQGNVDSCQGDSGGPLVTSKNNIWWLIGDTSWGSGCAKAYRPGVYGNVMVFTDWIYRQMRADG
# SARS-CoV-2 Mpro = SARS-CoV-2 Mpro (Severe acute respiratory syndrome coronavirus 2, UniProt P0DTD1); experiment: Single-concentration protease screen against SARS-CoV-2 Mpro; type: biochemical; conditions: 10 μM
# Mouse CatL (mCatL) = Mouse CatL (mCatL) (Mus musculus, UniProt P06797); experiment: kinact/KI^app determination, mouse CatL; type: biochemical; conditions: for kinact/KI: read-out: kinact/KI^app
# Sequence of Mouse CatL (mCatL) (P06797 114-334): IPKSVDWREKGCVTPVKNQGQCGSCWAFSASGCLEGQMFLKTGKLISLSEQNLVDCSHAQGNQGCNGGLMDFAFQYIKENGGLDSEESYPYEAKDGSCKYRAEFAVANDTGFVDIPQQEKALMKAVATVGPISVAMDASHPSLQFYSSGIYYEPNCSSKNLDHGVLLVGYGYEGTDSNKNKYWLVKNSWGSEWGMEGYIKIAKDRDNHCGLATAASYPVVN
# Outline: as §1
# SARS-CoV-2 [9] = type: cell-based; conditions: 24 h
# SARS-CoV-2 [10] = experiment: microbe, parasite or virus in culture; type: cell-based
Compound,kinact (Human CatB) [s⁻¹],kinact/KI (Human CatB) [M⁻¹ s⁻¹],kinact (human CatL [4]) [s⁻¹],kinact/KI (human CatL [4]) [M⁻¹ s⁻¹],follow-up screen against CatL (human CatL [5]),lowest concentration completely preventing virus-induced CPE (SARS-CoV-2 [7]) [nM],kinact (Mouse CatL (mCatL)) [s⁻¹],kinact/KI (Mouse CatL (mCatL)) [M⁻¹ s⁻¹],other results
"CCCNC(=O)[C@H]1O[C@@H]1C(=O)N[C@H](C(=O)N1CCC[C@H]1C(=O)O)[C@@H](C)CC [CA-074, reference compound]",,,,,,,,,inhibition of Z-Phe-Arg-AMC cleaving activity in A549 cell extracts [1]: most of the activity was also sensitive; inhibition of Z-Phe-Arg-AMC cleaving activity in VeroE6 lysates [2]: no inhibitory activity
"CC[C@H](C)[C@@H](C(=O)O[C@@H](CC(C)C)C(=O)N[C@@H](CC(C)C)C(=O)N[C@@H](C)/C=C/C(=O)N1C(=O)C=C(OC)[C@@H]1C)N(C)C [compound 1, gallinamide A]",0.000627,5350,0.00475,598000,most potent inhibitors,625,0.00569,1.07e+06,concentration completely neutralizing SARS-CoV-2 entry (SARS-CoV-2 [3]): 32 nM; selectivity for CatL over CatB (kinact/KI^app) (human CatL [4]): 112 fold; inhibition of Z-Phe-Arg-AMC cleaving activity in A549 cell extracts [1]: inhibited; CatL activity after incubation with compound (human CatL [5]; 10 μM): completely inhibited; inhibition of Z-Phe-Arg-AMC cleaving activity in VeroE6 lysates [2]: completely inhibited; inhibition of furin activity (Recombinant human furin): did not inhibit; inhibitory effect on infection by time of addition (SARS-CoV-2 [6]): maximum when 1 was added prior to or at the time of entry; inhibition of PLpro (SARS-CoV-2 PLpro): no inhibition; inhibition of TMPRSS2 activity [8]: did not inhibit; inhibition of Mpro (SARS-CoV-2 Mpro): no inhibition; antiviral activity in HEK293-ACE2-TMPRSS2 cells (SARS-CoV-2 [9]): substantially reduced
CC[C@H](C)[C@@H](C(=O)O[C@@H](CC(C)C)C(=O)N[C@@H](CC(C)C)C(=O)N[C@@H](C)/C=C/C(=O)N1C(=O)C=C(OC)[C@@H]1CC(C)C)N(C)C [compound 3],,,,,most potent inhibitors,,,,
COC1=CC(=O)N(C(=O)/C=C/[C@H](C)NC(=O)[C@H](CC(C)C)NC(=O)[C@H](CC2CCCCC2)NC(=O)C2CCN(C)CC2)[C@H]1Cc1c[nH]c2ccccc12 [compound 17],0.0209,24300,0.00347,193000,most potent inhibitors,,0.00856,292000,"selectivity for CatL over CatB (kinact/KI^app) (human CatL [4]): 8 fold; inactivation of CatL in A549 lysates [1]: complete inactivation; inactivation of CatL in VeroE6 lysates [2]: complete inactivation; EC50 (SARS-CoV-2 [10]; Severe acute respiratory syndrome coronavirus 2, Vero C1008, 72 h, read-out: EC50 SARS-CoV-2, VeroE6 cells, 72 h, mean ± SD of 3–4 independent biological replicates): > 5 µM"
COC1=CC(=O)N(C(=O)/C=C/[C@H](C)NC(=O)[C@H](CCc2ccccc2)NC(=O)[C@H](CC2CCCCC2)NC(=O)[C@H](C(C)C)N(C)C)[C@H]1Cc1c[nH]c2ccccc12 [compound 19],0.00335,9650,0.00587,189000,most potent inhibitors,310,0.00224,136000,concentration completely neutralizing SARS-CoV-2 entry (SARS-CoV-2 [3]): 32 nM
COC1=CC(=O)N(C(=O)/C=C/[C@H](C)NC(=O)[C@H](CC(C)C)NC(=O)[C@H](CC(C)C)NC(=O)C2CCN(C)CC2)[C@H]1Cc1c[nH]c2ccccc12 [compound 20],0.017,19900,0.00834,290000,most potent inhibitors,,0.00319,806000,inactivation of CatL in A549 lysates [1]: complete inactivation; inactivation of CatL in VeroE6 lysates [2]: complete inactivation
COC1=CC(=O)N(C(=O)/C=C/[C@H](CCc2ccccc2)NC(=O)[C@H](CC(C)C)NC(=O)[C@H](CC(C)C)NC(=O)[C@H](C(C)C)N(C)C)[C@H]1Cc1c[nH]c2ccccc12 [compound 23],0.00189,7940,0.00985,835000,most potent inhibitors,310,0.0096,2.31e+06,"fold more potent than parent natural product 1, based on kinact/KI^app (human CatL [4]; human CatL): 1.4 fold"
"CS(=O)(=O)O.CS(=O)(=O)O.N=C(N)Nc1ccc(C(=O)Oc2ccc3cc(C(=N)N)ccc3c2)cc1 [nafamostat mesylate, reference compound]",,,,,,,,,concentration of neutralization of infection (SARS-CoV-2 [3]): 4 µM; antiviral activity on VeroE6 cells (SARS-CoV-2 [10]): not effective; antiviral activity on VeroE6 cells (SARS-CoV-2 [10]; listed as Nafamostat mesylate): did not exhibit notable antiviral activity; antiviral activity in HEK293-ACE2-TMPRSS2 cells (SARS-CoV-2 [9]): potent antiviral activity
